Source: ChEMBL document CHEMBL4765319, “Identification of a new series of flavopiridol-like structures as kinase inhibitors with high cytotoxic potency” (Eur J Med Chem, 2020)

Experiments:
SK-OV-3 = experiment: Antiproliferative activity against human SKOV3 cells assessed as reduction in cell viability incubated for 72 hrs by CellTiter-Blue fluorescence assay; conditions: SK-OV-3, 72 h
CDK2/Cyclin A2 = CDK2/Cyclin A2 (Homo sapiens, UniProt P24941); experiment: Inhibition of human CDK2/cyclin A in presence of ATP by ADP-glo luminescent assay; assay type: protein-complex assay
In short: (§1)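 Human kinases tested over roughly 0.0003–10 μM by ADP-Glo luminescence with 10 μM ATP, in duplicate. IC50 is taken from dose-response curves.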

[1] = target: T1, Glycogen synthase kinase-3 beta (Homo sapiens, UniProt P49841); experiment: Inhibition of human GSK3beta assessed as residual activity at 10 uM in presence of ATP by ADP-glo luminescent assay relative to control
In short: (§2)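 Human kinases assayed by ADP-Glo luminescence with 10 μM ATP, compound at 10 or 1 μM. Activity is expressed as % of maximal activity relative to a DMSO control, mean n = 2.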
Target sequence in this assay (P49841 whole entry, looked up): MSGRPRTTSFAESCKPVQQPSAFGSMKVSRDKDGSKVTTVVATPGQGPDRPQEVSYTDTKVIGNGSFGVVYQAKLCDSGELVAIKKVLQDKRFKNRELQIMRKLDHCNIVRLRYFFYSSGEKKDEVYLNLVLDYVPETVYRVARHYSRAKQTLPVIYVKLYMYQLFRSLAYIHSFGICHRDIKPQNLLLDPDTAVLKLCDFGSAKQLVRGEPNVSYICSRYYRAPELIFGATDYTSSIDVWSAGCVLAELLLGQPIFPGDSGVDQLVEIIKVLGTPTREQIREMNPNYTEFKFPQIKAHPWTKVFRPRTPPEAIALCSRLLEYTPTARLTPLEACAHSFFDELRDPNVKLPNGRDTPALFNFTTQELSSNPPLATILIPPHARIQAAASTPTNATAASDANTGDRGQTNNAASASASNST

[2] = target: T1, Glycogen synthase kinase-3 beta; experiment: Inhibition of human GSK3beta in presence of ATP by ADP-glo luminescent assay
In short: as §1
Target sequence in this assay (P49841 whole entry): as the sequence (P49841 whole entry, looked up) above

PC-3 = experiment: Antiproliferative activity against human PC-3 cells assessed as reduction in cell viability incubated for 72 hrs by CellTiter-Blue fluorescence assay; conditions: PC-3, 72 h
Plasmodium falciparum [3] = experiment: Inhibition of Plasmodium falciparum GSK3 assessed as residual activity at 10 uM in presence of ATP by ADP-glo luminescent assay relative to control
In short: (§3)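 Recombinant P. falciparum GSK3, bacterially expressed, in buffer A (10 mM MgCl2, 1 mM EGTA, 1 mM DTT, 25 mM Tris-HCl pH 7.5, 50 μg/ml heparin). Substrate 0.010 μg/μl GS-1 peptide, 10 μM ATP, ADP-Glo luminescence. Compound at 10 or 1 μM; % residual activity vs DMSO control, mean n = 2.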

NCI-N87 = experiment: Antiproliferative activity against human NCI-N87 cells assessed as reduction in cell viability incubated for 72 hrs by CellTiter-Blue fluorescence assay; conditions: NCI-N87, 72 h
Sus scrofa [4] = organism: Sus scrofa; experiment: Inhibition of porcine GSK3alpha/beta assessed as residual activity at 10 uM in presence of ATP by ADP-glo luminescent assay relative to control
In short: (§4)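 Porcine brain GSK3α/β, native and affinity-purified. Assayed by ADP-Glo luminescence with 10 μM ATP and 0.010 μg/μl GS-1 peptide substrate. Buffer A: 10 mM MgCl2, 1 mM EGTA, 1 mM DTT, 25 mM Tris-HCl pH 7.5, 50 μg/ml heparin. Compound tested at 10 or 1 μM. Result is % of maximal activity versus DMSO control, mean of n = 2.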

Plasmodium falciparum [5] = experiment: Inhibition of Plasmodium falciparum GSK3 assessed as residual activity at 1 uM in presence of ATP by ADP-glo luminescent assay relative to control
In short: as §3

Leishmania major [6] = experiment: Inhibition of Leishmania major CK1 assessed as residual activity at 10 uM in presence of ATP by ADP-glo luminescent assay relative to control
Sus scrofa [7] = organism: Sus scrofa; experiment: Inhibition of porcine CK1delta/epsilon assessed as residual activity at 10 uM in presence of ATP by ADP-glo luminescent assay relative to control
[8] = target: T2, CDK2/Cyclin A2 (Homo sapiens) (UniProt P24941+P20248); experiment: Inhibition of human CDK2/cyclin A assessed as residual activity at 1 uM in presence of ATP by ADP-glo luminescent assay relative to control; assay type: protein-complex assay
In short: as §2

[9] = target: T1, Glycogen synthase kinase-3 beta; experiment: Inhibition of human GSK3beta assessed as residual activity at 1 uM in presence of ATP by ADP-glo luminescent assay relative to control
In short: as §2
Target sequence in this assay (P49841 whole entry, looked up): as above

[10] = target: T2, CDK2/Cyclin A2 (Homo sapiens); experiment: Inhibition of human CDK2/cyclin A assessed as residual activity at 10 uM in presence of ATP by ADP-glo luminescent assay relative to control; assay type: protein-complex assay
In short: as §2

Sus scrofa [11] = organism: Sus scrofa; experiment: Inhibition of porcine CK1delta/epsilon assessed as residual activity at 1 uM in presence of ATP by ADP-glo luminescent assay relative to control
Sus scrofa [12] = organism: Sus scrofa; experiment: Inhibition of porcine GSK3alpha/beta assessed as residual activity at 1 uM in presence of ATP by ADP-glo luminescent assay relative to control
In short: as §4

[13] = target: T3, CDK9/cyclin T1 (Homo sapiens) (UniProt O60563+P50750); experiment: Inhibition of human CDK9/cyclin T assessed as residual activity at 10 uM in presence of ATP by ADP-glo luminescent assay relative to control; assay type: protein-complex assay
In short: as §2

Leishmania major [14] = experiment: Inhibition of Leishmania major CK1 assessed as residual activity at 1 uM in presence of ATP by ADP-glo luminescent assay relative to control
MIA PaCa-2 = experiment: Antiproliferative activity against human MIA PaCa-2 cells assessed as reduction in cell viability incubated for 72 hrs by CellTiter-Blue fluorescence assay; conditions: MIA PaCa-2, 72 h
CDK9/cyclin T1 = CDK9/cyclin T1 (Homo sapiens, UniProt P50750); experiment: Inhibition of human CDK9/cyclin T in presence of ATP by ADP-glo luminescent assay; assay type: protein-complex assay
In short: as §1

[15] = target: T4, Cyclin-dependent kinase 5/CDK5 activator 1 (Homo sapiens) (UniProt Q00535+Q15078); experiment: Inhibition of human CDK5/p25 assessed as residual activity at 1 uM in presence of ATP by ADP-glo luminescent assay relative to control; assay type: protein-complex assay
In short: as §2

[16] = target: Cyclin-dependent kinase 5/CDK5 activator 1 (Homo sapiens, UniProt Q00535); experiment: Inhibition of human CDK5/p25 in presence of ATP by ADP-glo luminescent assay; assay type: protein-complex assay
In short: as §1

SK-BR-3 = experiment: Antiproliferative activity against human SK-BR-3 cells assessed as reduction in cell viability incubated for 72 hrs by CellTiter-Blue fluorescence assay; conditions: SK-BR-3, 72 h
K562 = experiment: Antiproliferative activity against human K562 cells assessed as reduction in cell viability incubated for 72 hrs by CellTiter-Blue resazurin fluorescence assay; conditions: K562, 72 h
[17] = target: T4, Cyclin-dependent kinase 5/CDK5 activator 1 (Homo sapiens); experiment: Inhibition of human CDK5/p25 assessed as residual activity at 10 uM in presence of ATP by ADP-glo luminescent assay relative to control; assay type: protein-complex assay
In short: as §2

HCT-116 = experiment: Antiproliferative activity against human HCT-116 cells assessed as reduction in cell viability incubated for 72 hrs by CellTiter-Blue fluorescence assay; conditions: HCT-116, 72 h
[18] = target: T3, CDK9/cyclin T1 (Homo sapiens); experiment: Inhibition of human CDK9/cyclin T assessed as residual activity at 1 uM in presence of ATP by ADP-glo luminescent assay relative to control; assay type: protein-complex assay
In short: as §2

T4 sequence (Q00535 whole entry): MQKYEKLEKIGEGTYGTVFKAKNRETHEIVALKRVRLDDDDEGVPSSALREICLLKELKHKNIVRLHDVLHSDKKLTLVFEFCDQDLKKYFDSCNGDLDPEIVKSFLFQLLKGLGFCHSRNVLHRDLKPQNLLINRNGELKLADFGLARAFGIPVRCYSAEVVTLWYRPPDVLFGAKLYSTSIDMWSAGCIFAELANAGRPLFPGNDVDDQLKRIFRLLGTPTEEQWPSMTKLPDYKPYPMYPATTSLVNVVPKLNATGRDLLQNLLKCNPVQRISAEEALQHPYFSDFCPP
T4 sequence (Q15078 99-307 partner limits assumed): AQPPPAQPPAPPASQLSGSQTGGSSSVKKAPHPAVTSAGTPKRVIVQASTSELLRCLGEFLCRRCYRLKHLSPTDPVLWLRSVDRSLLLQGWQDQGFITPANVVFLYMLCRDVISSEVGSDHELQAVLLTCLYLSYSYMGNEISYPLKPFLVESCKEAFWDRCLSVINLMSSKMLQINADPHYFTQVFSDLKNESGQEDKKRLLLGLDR
Sequence of CDK9/cyclin T1 (O60563 whole entry): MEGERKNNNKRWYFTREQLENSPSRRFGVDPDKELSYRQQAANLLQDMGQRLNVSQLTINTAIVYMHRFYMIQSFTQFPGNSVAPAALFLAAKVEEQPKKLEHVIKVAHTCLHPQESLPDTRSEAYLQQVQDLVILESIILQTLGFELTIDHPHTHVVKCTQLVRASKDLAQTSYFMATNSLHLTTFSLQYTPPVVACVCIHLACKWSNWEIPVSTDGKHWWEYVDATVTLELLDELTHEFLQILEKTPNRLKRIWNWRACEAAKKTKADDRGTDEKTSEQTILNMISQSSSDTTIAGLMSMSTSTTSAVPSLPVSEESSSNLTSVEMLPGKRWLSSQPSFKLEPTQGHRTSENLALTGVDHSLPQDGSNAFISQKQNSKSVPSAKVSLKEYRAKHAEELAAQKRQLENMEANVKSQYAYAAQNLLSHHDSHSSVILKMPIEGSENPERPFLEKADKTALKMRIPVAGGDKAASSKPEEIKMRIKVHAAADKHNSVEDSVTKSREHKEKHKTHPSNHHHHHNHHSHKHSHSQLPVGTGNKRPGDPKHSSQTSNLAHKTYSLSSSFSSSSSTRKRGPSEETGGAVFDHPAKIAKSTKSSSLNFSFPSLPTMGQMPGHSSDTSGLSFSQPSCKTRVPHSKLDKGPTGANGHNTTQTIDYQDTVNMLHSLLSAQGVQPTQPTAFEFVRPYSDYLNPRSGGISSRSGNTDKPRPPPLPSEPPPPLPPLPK
Sequence of CDK9/cyclin T1 (P50750 whole entry): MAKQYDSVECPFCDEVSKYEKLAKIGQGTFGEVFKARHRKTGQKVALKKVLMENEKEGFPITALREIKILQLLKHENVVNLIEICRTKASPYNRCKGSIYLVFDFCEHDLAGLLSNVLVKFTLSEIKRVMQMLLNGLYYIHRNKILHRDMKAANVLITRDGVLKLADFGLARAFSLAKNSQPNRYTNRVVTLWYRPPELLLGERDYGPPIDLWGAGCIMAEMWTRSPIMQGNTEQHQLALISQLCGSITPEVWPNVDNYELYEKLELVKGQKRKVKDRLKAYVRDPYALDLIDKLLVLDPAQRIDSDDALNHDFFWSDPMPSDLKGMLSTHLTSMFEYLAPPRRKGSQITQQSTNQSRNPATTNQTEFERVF
Sequence of Cyclin-dependent kinase 5/CDK5 activator 1 (Q00535 whole entry): as the sequence (Q00535 whole entry) above
Sequence of Cyclin-dependent kinase 5/CDK5 activator 1 (Q15078 whole entry, further chain): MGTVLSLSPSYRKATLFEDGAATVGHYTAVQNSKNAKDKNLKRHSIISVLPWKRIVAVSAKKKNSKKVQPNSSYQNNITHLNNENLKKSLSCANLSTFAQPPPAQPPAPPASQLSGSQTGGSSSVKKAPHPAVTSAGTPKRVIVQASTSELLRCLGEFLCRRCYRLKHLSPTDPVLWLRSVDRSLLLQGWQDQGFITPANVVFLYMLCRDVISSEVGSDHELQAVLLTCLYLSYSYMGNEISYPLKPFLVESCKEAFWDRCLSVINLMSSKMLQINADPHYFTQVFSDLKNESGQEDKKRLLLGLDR

Compound: CC(=O)OC[C@@H]1O[C@@H](Sc2ccc(-c3cc(=O)c4c(O)cc(O)c(C5=CCN(C)CC5)c4o3)c(Cl)c2)[C@@H](OC(C)=O)C(OC(C)=O)C1OC(C)=O (single isomer, unassigned)
- IC50 (SK-OV-3): 2330 nM

Compound: CN1CC=C(c2c(O)cc(O)c3c(=O)cc(-c4ccc(Sc5ccc(C(=O)NO)cn5)cc4)oc23)CC1
- IC50 (SK-OV-3): > 10000 nM

Compound: CN1CC=C(c2c(O)cc(O)c3c(=O)cc(-c4ccc(Sc5nc6ccccc6n5C)cc4)oc23)CC1
- IC50 (CDK2/Cyclin A2): 349 nM
- Activity [1]: -3%
- IC50 [2]: 160 nM
- IC50 (PC-3): 276 nM
- Activity (Plasmodium falciparum [3]): 79%
- IC50 (NCI-N87): 391 nM
- Activity (Sus scrofa [4]): 8%
- Activity (Plasmodium falciparum [5]): 80%
- Activity (Leishmania major [6]): 57%
- Activity (Sus scrofa [7]): 41%
- Activity [8]: 51%
- Activity [9]: 31%
- Activity [10]: 25%
- Activity (Sus scrofa [11]): 83%
- Activity (Sus scrofa [12]): 41%
- Activity [13]: -4%
- Activity (Leishmania major [14]): 68%
- IC50 (SK-OV-3): 344 nM
- IC50 (MIA PaCa-2): 361 nM
- IC50 (CDK9/cyclin T1): 14 nM
- Activity [15]: 41%
- IC50 [16]: 284 nM
- IC50 (SK-BR-3): 249 nM
- IC50 (K562): 345 nM
- Activity [17]: 26%
- IC50 (HCT-116): 219 nM
- Activity [18]: -2%

Compound: COc1ccc2[nH]c(Sc3ccc(-c4cc(=O)c5c(O)cc(O)c(C6=CCN(C)CC6)c5o4)cc3)nc2c1
- IC50 (SK-OV-3): 1200 nM

Compound: CC(=O)OC[C@@H]1O[C@@H](Sc2ccc(-c3cc(=O)c4c(O)cc(O)c(C5=CCN(C)CC5)c4o3)cc2)[C@@H](OC(C)=O)[C@H](OC(C)=O)[C@@H]1OC(C)=O
- IC50 (SK-OV-3): 2870 nM

Compound: CN1CC=C(c2c(O)cc(O)c3c(=O)cc(-c4ccc(SCCC(=O)NOC5CCCCO5)cc4)oc23)CC1 (stereo not drawn)
- IC50 (SK-OV-3): 6850 nM

Compound: COC(=O)[C@H](CO)NC(=O)[C@H](CSc1ccc(-c2cc(=O)c3c(O)cc(O)c(C4=CCN(C)CC4)c3o2)cc1)NC(=O)OCc1ccccc1
- IC50 (SK-OV-3): 4300 nM

Compound: CN1CC=C(c2c(O)cc(O)c3c(=O)cc(-c4ccc(Nc5ccccc5)cc4)oc23)CC1
- IC50 (SK-OV-3): 1200 nM

Compound: CN1CC=C(c2c(O)cc(O)c3c(=O)cc(-c4ccc(Sc5nc6ccccc6[nH]5)cc4)oc23)CC1
- IC50 (CDK2/Cyclin A2): 162 nM
- Activity [1]: -8%
- IC50 [2]: 117 nM
- IC50 (PC-3): 742 nM
- Activity (Plasmodium falciparum [3]): 54%
- IC50 (NCI-N87): 183 nM
- Activity (Sus scrofa [4]): 11%
- Activity (Plasmodium falciparum [5]): 85%
- Activity (Leishmania major [6]): 40%
- Activity (Sus scrofa [7]): 69%
- Activity [8]: 35%
- Activity [9]: 6%
- Activity [10]: 5%
- Activity (Sus scrofa [11]): 91%
- Activity (Sus scrofa [12]): 36%
- Activity [13]: 10%
- Activity (Leishmania major [14]): 99%
- IC50 (SK-OV-3): 595 nM
- IC50 (MIA PaCa-2): 852 nM
- IC50 (CDK9/cyclin T1): 8 nM
- Activity [15]: 14%
- IC50 [16]: 121 nM
- IC50 (SK-BR-3): 254 nM
- IC50 (K562): 194 nM
- Activity [17]: 4%
- IC50 (HCT-116): 293 nM
- Activity [18]: 8%

Compound: CC(=O)N[C@H](CSc1ccc(-c2cc(=O)c3c(O)cc(O)c(C4=CCN(C)CC4)c3o2)cc1)C(=O)O
- IC50 (SK-OV-3): > 10000 nM

Compound: CN1CC=C(c2c(O)cc(O)c3c(=O)cc(-c4ccc(Sc5nc6ccccc6o5)cc4)oc23)CC1
- IC50 (SK-OV-3): 2000 nM
